Active and inactive are the calls of the source. The calls are words filed in the database; no cut-off is given here.
Columns and labels:
[1] = Induction of NO release in phosphate buffered saline of pH 7.4 at 100 uM after 1 hr by Griess assay in presence of L-cysteine; assay type: physicochemical; details: buffer, pH 7.4, 1 h
Summary of the method: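 Incubated 1 h at 37 °C in PBS pH 7.4 with L-cysteine. Reaction mixture treated with Griess reagent (sulfanilamide, N-naphthylethylenediamine dihydrochloride, phosphoric acid) for 10 min at room temperature, then absorbance read at 540 nm. Expressed as percent of a theoretical maximum of 1 mol NO per mol compound. Sodium nitroprusside as positive control.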

[2] = target: Aldo-keto reductase family 1 member B1 (Bos taurus, UniProt P16116); experiment: Inhibition of aldose reductase from calf lense by AR assay
[3] = Inhibition of advanced glycation end product formation in phosphate buffered saline at pH 7.4 after 14 days by fluorospectrophotometry in presence of bovine serum albumin; assay type: physicochemical
HepG2 = experiment: Increase in glucose consumption in human HepG2 cells at 10 umol/L after 24 hrs by enzymatic method relative to control blank; assay type: functional, cell-based
Summary of the method: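 HepG2 cells in high-glucose DMEM with 10% FBS, grown to 80–90% confluence, switched to DMEM with 1% FBS for 12 h, then treated 24 h in the same medium. Medium glucose measured enzymatically with a kit. Consumption taken as blank-well glucose minus remaining glucose, then adjusted for cell number by MTT. Vehicle 0.1% DMSO; mean S.D., n = 3.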

Compound	Activity [1] [%]	IC50 [2] [µM]	IC50 [3] [µM]	Activity (HepG2)
O=C(CCO[N+](=O)[O-])OCOc1cc(O)c2c(=O)cc(-c3ccccc3)oc2c1	1.77	0.3	43.9	–
O=C(CCCCO[N+](=O)[O-])OCOc1cc(O)c2c(=O)cc(-c3ccccc3)oc2c1	1.26	0.13	52.5	Active
O=C(CCCCCCO[N+](=O)[O-])OCOc1cc(O)c2c(=O)cc(-c3ccccc3)oc2c1	1.38	0.21	138	Active
O=c1cc(-c2ccccc2)oc2cc(O)cc(O)c12 [CHRYSIN]	–	7.79	63.5	inactive
N=C(N)NN [PIMAGEDINE]	–	–	826	–
O=c1cc(-c2ccccc2)oc2cc(OCCO[N+](=O)[O-])cc(O)c12	1.67	0.49	≥ 300	Active

Now from value to compound, other results behind:

Activity [1] [%]	IC50 [2] [µM]	IC50 [3] [µM]	Compound	Activity (HepG2)
1.48	0.39	≥ 300	CC(=O)Oc1cc(OCCCCO[N+](=O)[O-])cc2oc(-c3ccccc3)cc(=O)c12	–
1.43	0.42	≥ 300	CC(=O)Oc1cc(OCCCCCCO[N+](=O)[O-])cc2oc(-c3ccccc3)cc(=O)c12	–
1.68	0.86	≥ 300	CC(=O)Oc1cc(OCCO[N+](=O)[O-])cc2oc(-c3ccccc3)cc(=O)c12	–
1.21	0.71	≥ 300	O=c1cc(-c2ccccc2)oc2cc(OCCCCCCO[N+](=O)[O-])cc(O)c12	Active
1.43	0.29	75.5	O=c1cc(-c2ccccc2)oc2cc(OCCCCO[N+](=O)[O-])cc(O)c12	Active
